Source: PubChem BioAssay AID588621 (Sanford-Burnham Center for Chemical Genomics, 2011)
Among all 360,000 compounds or so, about 890 (0.25%) were called active. Only a selection was taken, and actives are over-represented in it overall. Values without a mark were called inactive.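 The calls were made as follows: active = inhibition at 20 µM, scaled per plate between control wells, above about 37% (limit read from the data); inactive = the rest.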

Molecular target: Tyrosine-protein phosphatase non-receptor type 5 (Homo sapiens) (UniProt P54829)
Sequence (P54829 whole entry, looked up): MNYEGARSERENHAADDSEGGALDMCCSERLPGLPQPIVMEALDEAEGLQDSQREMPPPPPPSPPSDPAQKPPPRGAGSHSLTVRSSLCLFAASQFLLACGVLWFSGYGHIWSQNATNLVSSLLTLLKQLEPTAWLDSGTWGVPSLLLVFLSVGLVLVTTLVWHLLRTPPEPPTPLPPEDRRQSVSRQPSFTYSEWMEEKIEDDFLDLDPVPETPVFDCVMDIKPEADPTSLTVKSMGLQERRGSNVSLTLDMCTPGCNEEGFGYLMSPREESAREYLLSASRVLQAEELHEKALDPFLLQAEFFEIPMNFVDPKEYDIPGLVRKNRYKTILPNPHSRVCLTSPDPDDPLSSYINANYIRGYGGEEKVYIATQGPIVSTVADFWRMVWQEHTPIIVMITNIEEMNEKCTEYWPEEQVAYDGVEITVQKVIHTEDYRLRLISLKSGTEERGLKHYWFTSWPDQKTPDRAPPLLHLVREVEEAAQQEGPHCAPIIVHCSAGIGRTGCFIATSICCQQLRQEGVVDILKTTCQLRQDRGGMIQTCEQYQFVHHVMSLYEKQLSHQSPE
Assay: STEP phosphatase inhibitors, primary screen, biochemical, fluorescence intensity, uHTS (AID 588621);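 also: 0% = DMSO with enzyme and substrate and 100% = substrate only without enzyme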
Conditions: recombinant STEP, OMFP fluorogenic substrate, at 20 µM, stronger effect = higher value
Method in brief: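 medium = Bis-Tris buffer pH 6.0, 2.5 mM DTT, 0.005% Tween 20 | test system = STEP (striatal-enriched tyrosine phosphatase) enzyme, cell-free | measure = normalized % inhibition | compound dosing = 20 µM, 1% DMSO | also added = 25 µM OMFP | schedule = reaction 20 min, ambient temperature | measured by = fluorescence read at 480 nm ex / 540 nm em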

Row | Compound | inhibition
1 | O=C(c1cc2nc(-c3ccccc3)cc(-c3ccccc3)n2n1)N1CCC2(CC1)OCCO2 | 0.4%
2 | COc1ccc(N2C(=O)/C(=C/c3ccco3)C(=O)NC2=S)cc1 | 63.7% (active)
3 | CC1CC=CCC12C(=O)NC(=S)NC2=O (stereo not given) | 0%
4 | CN(C)CCN(CC1CCCN(Cc2ccccc2F)C1)C(=O)Cc1ccc(F)c(F)c1 (stereo not given) | -2%
5 | COc1ccc(-n2c(-c3ccccc3)nc3ccccc3c2=O)cc1 | -0.9%
